Assay results as given in ChEMBL document CHEMBL1275519, “In vivo pharmacodynamics of ceftobiprole against multiple bacterial pathogens in murine thigh and lung infection models” (Antimicrob Agents Chemother, 2008).
≈ marks a conversion by molar mass, not a printed value.

What was measured:
[1] = T>MIC in Enterobacter cloacae 4567 infected CD1 neutropenic mouse at 2-log kill dose of 4.67 mg/kg, sc administered every 3 hrs; assay type: functional; conditions: route subcutaneous
Staphylococcus aureus [2] = assay: Antimicrobial activity against Staphylococcus aureus ATCC 33591 by broth dilution method; assay type: functional
Outline: (§1)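 Ceftobiprole MIC by broth microdilution per Clinical and Laboratory Standards Institute (formerly NCCLS) methods, using ceftobiprole standard powder.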

[3] = Half life in CD1 neutropenic mouse with bacterial infection in thigh at 160 mg/kg, sc; assay type: ADME, organism-based; design: dose 160 mg/kg, route subcutaneous; conditions: in vivo
Outline: (§2)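 Neutropenic thigh-infected mice (cyclophosphamide i.p. 150 mg/kg day −4, 100 mg/kg day −1) given single s.c. ceftobiprole medocaril doses; two groups of three mice per dose bled retro-orbitally at 0.5–6 h, each animal 3–4 times. Total serum drug measured by agar diffusion bioassay with E. coli NIH-J (linear 0.25–256 μg/ml). Cmax, t1/2 and AUC from one-compartment model.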

Streptococcus pneumoniae [4] = assay: Antimicrobial activity against Streptococcus pneumoniae CDC 1329 by broth dilution method; assay type: functional
Outline: (§3)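 Ceftobiprole MIC determined by CLSI (NCCLS) broth microdilution.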

[5] = T>MIC in Streptococcus pneumoniae ATCC 10813 infected CD1 neutropenic mouse at static dose of 0.180 mg/kg, sc administered every 6 hrs; assay type: functional; conditions: dose 0.18 mg/kg; route subcutaneous
Outline: (§4)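 Neutropenic mice (cyclophosphamide i.p. 150 and 100 mg/kg, 4 and 1 days pre-infection) given 0.1 ml thigh inoculum (1:10 dilution of 10^8 CFU/ml), then treated from 2 h post-infection for 24 h with s.c. ceftobiprole medocaril (0.010–160 mg/kg) at varied intervals. Thigh CFU plated from homogenates. Static dose came from a sigmoid Hill model, and T>MIC was estimated from mouse PK and MIC.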

[6] = T>MIC in Escherichia coli ATCC 25922 infected CD1 neutropenic mouse at 2-log kill dose of 42.4 mg/kg, sc administered every 6 hrs; assay type: functional; conditions: route subcutaneous
[7] = T>MIC in Streptococcus pneumoniae ATCC 10813 infected CD1 neutropenic mouse at 2-log kill dose of 0.552 mg/kg, sc administered every 6 hrs; assay type: functional; conditions: route subcutaneous
[8] = T>MIC in Staphylococcus aureus ATCC Smith infected CD1 neutropenic mouse at 2-log kill dose of 9.60 mg/kg, sc administered every 6 hrs; assay type: functional; conditions: dose 9.6 mg/kg; route subcutaneous
Streptococcus pneumoniae [9] = assay: Antimicrobial activity against Streptococcus pneumoniae CDC 1293 by broth dilution method; assay type: functional; outline: as §3
Streptococcus pneumoniae [10] = assay: Antimicrobial activity against Streptococcus pneumoniae MNO-418 by broth dilution method; assay type: functional; outline: as §1
[11] = AUC in CD1 neutropenic mouse with bacterial infection in thigh at 10 mg/kg, sc; conditions: plasma
[12] = T>MIC in Enterobacter cloacae 2249 infected CD1 neutropenic mouse at 2-log kill dose of 155 mg/kg, sc administered every 3 hrs; assay type: functional; conditions: route subcutaneous
[13] = T>MIC in Enterobacter cloacae 2249 infected CD1 neutropenic mouse at static dose of 22.2 mg/kg, sc administered every 3 hrs; assay type: functional; conditions: route subcutaneous; outline: as §4
[14] = T>MIC in methicillin-resistant Staphylococcus aureus 22115 infected CD1 neutropenic mouse at static dose of 16.9 mg/kg, sc administered every 6 hrs; assay type: functional; conditions: route subcutaneous
Streptococcus pneumoniae [15] = assay: Antimicrobial activity against Streptococcus pneumoniae CDC 673 by broth dilution method; assay type: functional; outline: as §1
[16] = T>MIC in methicillin-resistant Staphylococcus aureus WIS-1 infected CD1 neutropenic mouse at static dose of 16.1 mg/kg, sc administered every 6 hrs; assay type: functional; conditions: route subcutaneous
[17] = T>MIC in Staphylococcus aureus ATCC 22923 infected CD1 neutropenic mouse at static dose of 2.03 mg/kg, sc administered every 6 hrs; assay type: functional; conditions: route subcutaneous; outline: as §4
Staphylococcus aureus [18] = assay: Antimicrobial activity against methicillin-resistant Staphylococcus aureus 12248 by broth dilution method; assay type: functional; outline: as §1
[19] = T>MIC in Pseudomonas aeruginosa ATCC 27853 infected CD1 neutropenic mouse at 2-log kill dose of 110 mg/kg, sc administered every 3 hrs; assay type: functional; conditions: route subcutaneous
Escherichia coli = assay: Antimicrobial activity against Escherichia coli ATCC 25922 by broth dilution method; assay type: functional; outline: as §3
Enterobacter cloacae = assay: Antimicrobial activity against Enterobacter cloacae 2249 by broth dilution method; assay type: functional; outline: as §3
[20] = T>MIC in methicillin-resistant Staphylococcus aureus WIS-1 infected CD1 neutropenic mouse at 2-log kill dose of 53.9 mg/kg, sc administered every 6 hrs; assay type: functional; conditions: route subcutaneous
Staphylococcus aureus [21] = assay: Antimicrobial activity against methicillin-resistant Staphylococcus aureus 11888 by broth dilution method; assay type: functional; outline: as §1
Pseudomonas aeruginosa = assay: Antimicrobial activity against Pseudomonas aeruginosa ATCC 27853 by broth dilution method; assay type: functional; outline: as §1
[22] = AUC in CD1 neutropenic mouse with bacterial infection in thigh at 40 mg/kg, sc; assay type: ADME, organism-based; design: dose 40 mg/kg, route subcutaneous; conditions: plasma; outline: as §2
[23] = T>MIC in Streptococcus pneumoniae CDC 1329 infected CD1 neutropenic mouse at 2-log kill dose of 5.51 mg/kg, sc administered every 6 hrs; assay type: functional; conditions: route subcutaneous
[24] = T>MIC in Streptococcus pneumoniae CDC 1293 infected CD1 neutropenic mouse at static dose of 2.72 mg/kg, sc administered every 6 hrs; assay type: functional; conditions: route subcutaneous; outline: as §4
Staphylococcus aureus [25] = assay: Antimicrobial activity against Staphylococcus aureus ATCC 29213 by broth dilution method; assay type: functional; outline: as §1
[26] = T>MIC in Streptococcus pneumoniae CDC 1293 infected CD1 neutropenic mouse at 2-log kill dose of 3.55 mg/kg, sc administered every 6 hrs; assay type: functional; conditions: route subcutaneous
[27] = T>MIC in methicillin-resistant Staphylococcus aureus 12248 infected CD1 neutropenic mouse at 2-log kill dose of 50.5 mg/kg, sc administered every 6 hrs; assay type: functional; conditions: route subcutaneous
[28] = T>MIC in Enterobacter cloacae 4567 infected CD1 neutropenic mouse at static dose of 3.28 mg/kg, sc administered every 3 hrs; assay type: functional; conditions: route subcutaneous; outline: as §4
[29] = T>MIC in Klebsiella pneumoniae infected CD1 neutropenic mouse at static dose of 6.61 mg/kg, sc administered every 6 hrs; assay type: functional; conditions: route subcutaneous; outline: as §4
[30] = T>MIC in Streptococcus pneumoniae CDC 673 infected CD1 neutropenic mouse at static dose of 6.68 mg/kg, sc administered every 6 hrs; assay type: functional; conditions: route subcutaneous; outline: as §4

**Q.** With `Nc1nc(/C(=N/O)C(=O)N[C@@H]2C(=O)N3C(C(=O)O)=C(/C=C4\CCN([C@@H]5CCNC5)C4=O)CS[C@H]23)ns1` [CEFTOBIPROLE] as the molecule, how does the “fT>MIC” value [1] read?
**A.** 40.9%

**Q.** And the MIC (Staphylococcus aureus [2])?
**A.** 1 µg/mL (≈ 1.87 µM)

**Q.** What about the half-life [3] of the same molecule?
**A.** 31.7 min

**Q.** What about the MIC (Streptococcus pneumoniae [4]) of the same molecule?
**A.** 0.25 µg/mL (≈ 0.468 µM)

**Q.** What about the “fT>MIC” value [5] of the same molecule?
**A.** 19.4%

**Q.** What about the “fT>MIC” value [6] of the same molecule?
**A.** 57.8%

**Q.** And the “fT>MIC” value [7]?
**A.** 24.8%

**Q.** And the “fT>MIC” value [8]?
**A.** 25.9%

**Q.** And the MIC (Streptococcus pneumoniae [9])?
**A.** 0.5 µg/mL (≈ 0.935 µM)

**Q.** And the MIC (Streptococcus pneumoniae [10])?
**A.** 0.015 µg/mL (≈ 0.0281 µM)

**Q.** What about the AUC at 10 mg/kg [11] of the same molecule?
**A.** 5850 ng·h/mL

**Q.** What about the “fT>MIC” value [12] of the same molecule?
**A.** 100%

**Q.** What about the “fT>MIC” value [13] of the same molecule?
**A.** 44.6%

**Q.** What about the “fT>MIC” value [14] of the same molecule?
**A.** 25.4%

**Q.** And the MIC (Streptococcus pneumoniae [15])?
**A.** 1 µg/mL (≈ 1.87 µM)

**Q.** What about the “fT>MIC” value [16] of the same molecule?
**A.** 25%

**Q.** What about the “fT>MIC” value [17] of the same molecule?
**A.** 14.1%

**Q.** What about the MIC (Staphylococcus aureus [18]) of the same molecule?
**A.** 2 µg/mL (≈ 3.74 µM)

**Q.** What about the “fT>MIC” value [19] of the same molecule?
**A.** 98.8%

**Q.** What about the MIC (Escherichia coli) of the same molecule?
**A.** 0.06 µg/mL (≈ 0.112 µM)

**Q.** What about the MIC (Enterobacter cloacae) of the same molecule?
**A.** 2 µg/mL (≈ 3.74 µM)

**Q.** What about the “fT>MIC” value [20] of the same molecule?
**A.** 39.1%

**Q.** What about the MIC (Staphylococcus aureus [21]) of the same molecule?
**A.** 2 µg/mL (≈ 3.74 µM)

**Q.** And the MIC (Pseudomonas aeruginosa)?
**A.** 2 µg/mL (≈ 3.74 µM)

**Q.** What about the AUC [22] of the same molecule?
**A.** 27800 ng·h/mL

**Q.** And the “fT>MIC” value [23]?
**A.** 27%

**Q.** And the “fT>MIC” value [24]?
**A.** 16.3%

**Q.** What about the MIC (Staphylococcus aureus [25]) of the same molecule?
**A.** 0.5 µg/mL (≈ 0.935 µM)

**Q.** What about the “fT>MIC” value [26] of the same molecule?
**A.** 18.4%

**Q.** What about the “fT>MIC” value [27] of the same molecule?
**A.** 31.6%

**Q.** And the “fT>MIC” value [28]?
**A.** 35.6%

**Q.** What about the “fT>MIC” value [29] of the same molecule?
**A.** 41.2%

**Q.** And the “fT>MIC” value [30]?
**A.** 18.5%
